# IDE act – boosts human insulin-degrading enzyme activity in HEK cells | P14735 | FAbeta-B cleavage, fluorescence polarization; 0% vehicle, 100% cell-free pure enzyme wells | activation, % at 5.96 µM | 340,000 tested, 0.073% active | AID 493087;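 active = activation above the mean of all tested compounds plus 3 SD, set per screening campaign, cut at about 17% in these data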
# proCasp7 act – counter-screen: procaspase-7 (human) activation | AID 463210 | 330,000 tested, 0.093% active | P55210 | activation, % at 8.5 µM | recombinant procaspase-7, Ac-DEVD-pNA absorbance 405 nm; D23A/D198A/D206A triple mutant, cannot self-cleave; scale: DMSO 0, 5 µM enzyme 100;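 active = percent activation above the screen-wide mean plus 3 SD, cut at about 25% in these data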
#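 Replicates: singlicate. Assay system: Procaspase-7 triple mutant (PC-7 D3A). Signal: 405 nm absorbance of p-nitroaniline. Times: 1 h preincubation, 2 h reaction. Buffer or medium: Zinc-free HEPES pH 7.4 with 300 mM NaCl, 0.01% Triton X-100. Also added: DEVD-pNA substrate. Benchmarks: DMSO wells as 0%, DMSO with 5 µM added PC-7 as 100%.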
# IDE inh – inhibits human insulin-degrading enzyme in HEK cells. P14735. FAbetaB cleavage, fluorescence polarization. inhibition, % at 5.59 µM. 320,000 tested, 0.41% active;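 active = percent inhibition above the average of all tested compounds plus 3 SD, set per screening campaign, cut at about 16% in these data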;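 also: IDE supplied by intact live HEK cells; FP after avidin binding of uncleaved biotin substrate so inhibition keeps polarization high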
# procasp3 activ – procaspase-3 (human) activation; P42574; activation, % at 8.5 µM; recombinant procaspase-3 D3A, Ac-DEVD-pNA absorbance 405 nm; 330,000 tested, 0.11% active;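 active = activation above the mean of all tested compounds plus 3 SD, cut at about 21% in these data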
#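 Test system: Procaspase-3 D3A mutant, all three cleavage aspartates alanine | Dosing: Single dose, 8.5 µM nominal compound, 0.8% DMSO | Schedule: 1 h preincubation, 2 h reaction | Technique: 405 nm absorbance of p-nitroaniline, reads at 0 and 120 min | Repeats: One well per compound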
# UBC13 inh – blocks human UBC13 polyubiquitin chain formation | TR-FRET | inhibition, % at 20 µM | 330,000 tested, 0.47% active | AID 485273; in the data active = inhibition above about 45%, passing the limit was not always enough; inconclusive = no clear call, values can overlap the other calls
# Target sequence (P61088 whole entry, looked up): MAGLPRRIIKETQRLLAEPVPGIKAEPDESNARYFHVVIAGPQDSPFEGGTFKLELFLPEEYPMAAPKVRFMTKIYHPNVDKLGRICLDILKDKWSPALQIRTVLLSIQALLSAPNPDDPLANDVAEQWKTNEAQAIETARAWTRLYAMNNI
# PHOSPHO1 inh – inhibitors of human PHOSPHO1 phosphatase; Q8TCT1; recombinant PHOSPHO1, absorbance phosphatase assay; inhibition, % at 13.3 µM; 290,000 tested, 1.1% active; AID 1565; in the data active = inhibition above about 60%
# Target sequence (Q8TCT1 whole entry, looked up): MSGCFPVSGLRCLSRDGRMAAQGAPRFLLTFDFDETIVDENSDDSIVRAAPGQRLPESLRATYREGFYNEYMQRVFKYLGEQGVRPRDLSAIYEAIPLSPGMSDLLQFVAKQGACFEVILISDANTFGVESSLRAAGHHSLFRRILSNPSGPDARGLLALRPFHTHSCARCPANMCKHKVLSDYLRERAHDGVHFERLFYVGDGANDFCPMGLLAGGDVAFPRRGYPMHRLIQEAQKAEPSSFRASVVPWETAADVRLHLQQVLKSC
# procasp7 triplic – counter-screen: procaspase-7 (human) activation in triplicate; shares compounds with procasp3 activ; recombinant procaspase-7, Ac-DEVD-pNA absorbance; asp23/198/206-to-Ala mutant, cannot self-cleave; activation, % at 8.5 µM; 210 tested, under 10 active; AID 488941;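 active = mean activation above a set limit taken from an earlier procaspase-7 screen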
# proCasp3 confirm – procaspase-3 (human) activation, confirmed; 210 tested, 10% active; shares compounds with procasp3 activ; activation, % at 8.5 µM; recombinant PC-3 D3A, Ac-DEVD-pNA absorbance 405 nm; 100% is higher-enzyme control;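 active = mean activation above a set limit carried over from the earlier primary screen, cut at about 22% in these data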
# Hits are given with their value; - = inactive; ? = inconclusive; . = not tested or not shown. Compounds with a hit are over-represented: about 1.9% of the library has one in this group of screens.
SMILES,IDE act,proCasp7 act,IDE inh,procasp3 activ,UBC13 inh,PHOSPHO1 inh,procasp7 triplic,proCasp3 confirm
O=C(Nc1cccc(S(=O)(=O)N2CCCCCC2)c1)C1CC(=O)N(c2ccc3c(c2)OCCO3)C1 (stereo unspecified),-,-,-,-,-,.,.,.
NC(=O)c1nsc(C(=O)N(c2ccc3c(c2)OCCO3)C(C(=O)NCC2CCCO2)c2ccc(F)cc2)c1N (stereo unspecified),-,-,-,-,-,-,.,.
CCOc1cccc(/C=C(/C#N)c2nc3ccccc3[nH]2)c1OCC(=O)O,-,-,-,-,-,-,.,.
N=c1n(CC(=O)c2ccc([N+](=O)[O-])cc2)c2ccccc2n1Cc1ccccc1,-,-,-,-,-,-,.,.
CC1CCCCN1S(=O)(=O)Cc1ccccc1Cl (stereo unspecified),-,.,.,.,-,-,.,.
Cc1ccc(S(=O)(=O)CC(=O)Nc2cccc(C)n2)cc1,-,-,-,23.2,-,-,-,-
O=C(Cc1c(O)c2ccccc2[nH]c1=O)NC1CCCCCCC1,-,-,-,22.0,-,-,-,-
Cc1cc(C)c(C#N)c(SCC(=O)Nc2nnc(-c3ccccc3)s2)n1,-,-,-,26.7,-,-,-,-
Cc1ccc(C2C=C(c3ccccc3OC(F)F)Nc3ncnn32)cc1 (stereo unspecified),-,-,-,-,-,-,.,.
COc1ccc2sc(SCCCS(=O)(=O)O)[n+](CCCS(=O)(=O)[O-])c2c1,-,-,-,-,-,-,.,.
CCN(C(=O)c1cnc(OC)cc1C(F)(F)F)c1ccc(Cl)cc1,-,-,-,27.1,-,-,-,-
CCCn1c2ccccc2c2nnc(SCC(=O)Nc3nnc(CC(=O)OCC)s3)nc21,-,-,-,84.3,-,-,-,-
Cc1c(C(=O)N2CCCC2)c(S(=O)(=O)Nc2cccc(Br)c2)c(C)n1C,-,-,-,-,-,-,.,.
Cc1cc(OC(=O)c2ccc(Cl)cc2Cl)c([N+](=O)[O-])c(=O)[nH]1,-,-,-,89.4,-,-,-,-
COc1cc2sc3ccc(C#CC4(O)CCCCC4)cc3c(=O)c2cc1OC,-,-,-,69.7,-,.,-,-
Cc1sc(NC(=O)CCCC(=O)O)c(C#N)c1C,-,-,-,21.8,-,-,-,-
Cc1ccc(C)c(C(=O)COc2ncnc3ccccc23)c1,-,-,-,47.9,-,-,-,-
COc1ccc(-c2nc3ccc(N4CCCC4)cc3c(=O)[nH]2)cc1OC,-,-,-,31.4,-,-,-,-
COC(=O)c1ccccc1NCc1cc(=O)oc2cc(O)c(O)cc12,-,-,-,53.2,-,-,-,53.5
O=C1/C(=C/c2ccc(Cl)cc2)SC(=S)N1CCC(=O)N1CCCCC1CCO (stereo unspecified),-,-,-,-,-,-,.,.
Cc1cccc(N2CCN(C(=O)c3c(C)nn(Cc4ccccc4Cl)c3C)CC2)c1C,-,-,-,54.8,-,-,-,-
CCOC(=O)C1(CCCc2ccccc2)CCN(C(=O)c2cc(C)nn2CC)CC1,-,-,-,23.1,-,-,-,-
Brc1ccc(-c2nn3c(-c4ccco4)nnc3s2)o1,-,-,-,23.1,-,99.4,-,-
CC(NC(=O)CN1c2cccc3cccc(c23)S1(=O)=O)c1ccc(S(N)(=O)=O)cc1 (stereo unspecified),-,-,-,-,-,.,.,.
O=C(N/N=C/c1ccc(-c2ccccc2Cl)o1)c1ccccc1,-,-,-,24.8,-,-,-,-
SMILES,IDE act,proCasp7 act,IDE inh,procasp3 activ,UBC13 inh,PHOSPHO1 inh,procasp7 triplic,proCasp3 confirm
CNc1ccccc1C(=O)OCC(C)=O,-,-,-,21.7,-,-,-,24.2
Cc1ccc2cc(C#N)c(NCCNC(=O)C3CC3)nc2c1C,-,-,-,23.2,-,-,-,-
COc1ccc(NC(=O)CSCC(=O)Nc2cc(Cl)ccc2N2CCCC2)cc1,-,-,-,-,-,-,.,.
CC(=O)c1ccccc1C(=O)N1CCCC(C(=O)c2ccc(C(F)(F)F)cc2)C1 (stereo unspecified),-,-,-,-,-,-,.,.
CC(=O)Nc1nc(C)c(C(C)=O)s1,-,-,-,24.5,-,-,-,-
CC(C)=CCc1cc(-c2oc3cc(O)cc(O)c3c(=O)c2O)ccc1O,-,-,-,21.5,-,.,-,-
CCCCCc1ccc(OCCCC[n+]2ccc(C)cc2)c(CCCCC)c1,-,-,-,-,-,-,.,.
CCCN1CCc2c(sc(NC(=O)c3ccc(S(=O)(=O)N(C)c4ccccc4)cc3)c2C(=O)NC)C1,-,-,-,-,-,-,.,.
Cc1cc(NS(=O)(=O)c2ccc(NC(=O)CCCOc3ccccc3C)cc2)no1,-,-,-,-,-,-,.,.
Cc1nc(SCC(=O)Nc2nc3ccccc3s2)c(C#N)c(C)c1C,-,-,-,29.0,-,-,-,-
CC1(C)Cc2c(sc(NC(=O)c3ccc(C(=O)c4ccccc4)cc3)c2C#N)C(C)(C)N1,-,-,-,-,-,-,.,.
CCOc1ccc(C(=O)C[n+]2ccc(C(=O)NCc3ccccc3)cc2)cc1,-,-,-,32.7,-,-,-,-
Cc1ccc(C(=O)NC(=O)CSc2nncn2C)cc1,-,-,-,-,-,-,.,.
COC(=O)C1=CN(CC2CCCO2)C=C(C(=O)OC)C1c1ccccc1C(F)(F)F (stereo unspecified),-,-,-,23.2,-,-,-,-
CC1CCN(CCCNC(=O)COc2cc(=O)n(C)c3ccccc23)CC1,-,-,-,38.1,-,-,-,-
O=C(NN1C(=O)C2C3C=CC(C3)C2C1=O)c1cccc(Cl)c1 (stereo unspecified),-,-,-,23.9,-,-,-,-
Cc1nc2c(c(=O)n1CCC1=CCCCC1)c1nc3ccccc3nc1n2/N=C/c1ccco1,-,-,-,-,-,-,.,.
Cc1nn(-c2ccccc2)c(C)c1/C=C/C(=O)OCC(=O)Nc1ccc(C(N)=O)cc1,-,-,-,-,-,.,.,.
COc1ccc(C2=C/C(=C\c3cccc(OC(C)=O)c3)C(=O)O2)cc1,-,-,-,35.0,-,-,-,-
O=C(CN(C(=O)CNC(=O)c1cccs1)c1ccc(F)cc1)NC1CCCC1,-,-,-,-,-,-,.,.
O=C1c2ccccc2-c2cccc(C(=O)N3CCCCCC3)c21,-,-,-,-,-,-,.,.
N#Cc1c(-c2ccccc2)cc2nc3ccccc3n2c1N,-,-,-,30.6,?,-,-,-
Cc1cc(S(=O)(=O)Nc2ccc(C(=O)NCc3cccnc3)cc2)ccc1F,-,-,-,-,-,.,.,.
